# From ChEMBL document CHEMBL1126079, “Synthesis, configuration, and calcium modulatory properties of enantiomerically pure 5-oxo-1,4,5,6,7,8-hexahydroquinoline-3-carboxylates” (J Med Chem, 1992)
# What was measured:
# Cavia porcellus [1] = organism: Cavia porcellus; test: Effect on KCl-stimulated contraction of aortic strips of guinea pig; type: functional, Aorta
# Summary of the method: (§1)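 Tissue sat in carbogen-perfused Tyrode solution at 37 °C under a 2 g preload, with isometric recording. KCl (67 mmol/L bath concentration) was added after each substance to test for antagonism, with washing back to the initial state between substances. EC50 and intrinsic activity were derived as in the paper's earlier section 1c.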
# Cavia porcellus [2] = organism: Cavia porcellus; test: Intrinsic activity is the inhibition of contraction of guinea pig aorta strips value in comparison with nifedipine.; type: functional; summary of the method: as §1
# Cavia porcellus [3] = organism: Cavia porcellus; test: Maximum inhibition of KCl-stimulated contraction of aortic strips of guinea pig; type: functional, Aorta
# Summary of the method: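 Aortic strips were held in carbogen-perfused Tyrode solution at 37 °C under 2 g preload, and isometric contractions were recorded after amplification. Contractions were induced with KCl at 67 mmol/L bath concentration to test for antagonism. Between substances the preparation was washed back to its initial state before KCl was given again.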
# Cavia porcellus [4] = organism: Cavia porcellus; test: (§2) Maximum inhibition of BaCl2-stimulated contraction of ileum of guinea pig; type: functional
# Summary of the method: (§3)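 Each test substance was given as a single dose to the ileum preparation. BaCl2 contraction was elicited after a 10-min exposure. Between substances the tissue was washed until the initial state returned, then BaCl2 contraction was induced again.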
# Cavia porcellus [5] = organism: Cavia porcellus; test: Effect on BaCl2-stimulated contraction of ileum of guinea pig; type: functional; summary of the method: as §3
# Cavia porcellus [6] = organism: Cavia porcellus; test: Intrinsic activity is the inhibition of contraction of guinea pig ileum value in comparison with nifedipine.; type: functional; summary of the method: as §3
# Cavia porcellus [7] = organism: Cavia porcellus; test: as §2; type: functional; remark: listed apart in the source
# Summary of the method: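 Guinea-pig ileum, single-dose technique: each test substance was added and left for 10 min before BaCl2 contractions were induced. Between substances the preparation was washed until the initial state returned, then BaCl2 contraction was induced again.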
# Cavia porcellus [8] = organism: Cavia porcellus; test: Intrinsic activity value in comparison with nifedipine.; type: functional
SMILES,EC50 (Cavia porcellus [1]) [M l-1],IA (Cavia porcellus [2]),Max effect (Cavia porcellus [3]) [%],Max effect (Cavia porcellus [4]) [%],EC50 (Cavia porcellus [5]),IA (Cavia porcellus [6]),Inhibition (Cavia porcellus [7]) [%],IA (Cavia porcellus [8]),Inhibition (Cavia porcellus [3]) [%]
CO[C@H](COC(=O)C1=C(C)NC2=C(C(=O)CCC2)[C@@H]1c1ccc2c(c1)OCO2)c1ccccc1,7.1e-06,1,70,,,,,,
CO[C@@H](COC(=O)C1=C(C)NC2=C(C(=O)CCC2)[C@H]1c1ccc2c(c1)OCO2)c1ccccc1,4e-05,0.6,42,,,,,,
CO/C(O)=C1\C(C)=NC2=C(C(=O)CCC2)C1c1ccc2c(c1)OCO2 (racemic),2e-06,1,73,76,5e-05 M l-1,0.8,,,
COC(=O)C1=C(C)NC2=C(C(=O)CCC2)[C@@H]1c1ccc2c(c1)OCO2 (stereo in doubt; 9a),,0.54,38,42,25 µM,0.44,,,
COC(=O)C1=C(C)NC2=C(C(=O)CCC2)[C@@H]1c1ccc2c(c1)OCO2 (stereo in doubt; 9b),,1.2,84,89,22 µM,0.94,,,
COC(=O)C1=C(C)NC(C)=C(C(=O)OC)C1c1ccccc1[N+](=O)[O-] [NIFEDIPINE],8.9e-09,,,,2e-08 M l-1,,95,1,70
